Measured values gathered from unrelated publications.
Target: Serine/threonine-protein kinase 3 (STK3, Homo sapiens, UniProt Q13188)
Sequence (Q13188 1-491, as in one of the studies): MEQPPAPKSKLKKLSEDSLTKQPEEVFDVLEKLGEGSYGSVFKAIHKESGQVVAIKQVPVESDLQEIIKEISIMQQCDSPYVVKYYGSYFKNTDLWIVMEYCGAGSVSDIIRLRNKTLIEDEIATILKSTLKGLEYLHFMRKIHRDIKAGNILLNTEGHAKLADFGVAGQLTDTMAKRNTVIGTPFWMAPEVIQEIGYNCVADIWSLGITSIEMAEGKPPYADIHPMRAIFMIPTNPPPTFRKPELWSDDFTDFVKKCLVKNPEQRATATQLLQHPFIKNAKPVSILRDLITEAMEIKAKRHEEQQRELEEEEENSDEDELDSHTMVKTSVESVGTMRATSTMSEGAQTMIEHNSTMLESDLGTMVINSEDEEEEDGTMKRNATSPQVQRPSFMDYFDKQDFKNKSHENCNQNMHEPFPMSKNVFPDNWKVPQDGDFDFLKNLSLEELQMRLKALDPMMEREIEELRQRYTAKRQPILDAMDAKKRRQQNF

O=C(Nc1cnn(-c2csc(C(=O)NC3COC3)c2)c1)Nc1c(F)cccc1Cl has a remaining activity of 93.2% (enzyme activity, inhibitor; 5 µM).
CN1CC(Oc2cnc(C#N)cc2-c2ccn3nc(NC(=O)C4CC4)cc3c2)C1 gave an inhibition of 4% (enzyme activity, inhibitor; 1 µM).
CC(=O)C1=C(C)N(c2cccc(C(F)(F)F)c2)C(=O)N[C@@H]1c1ccc(C#N)nc1 has a remaining binding of 93.1% (cell-free assay, competition with immobilised ligand; 1 µM).
With FC(F)(F)Oc1cccc(-c2cnc3ccc(-c4ccncc4)nn23)c1 the activity vs control was 71% (enzyme activity, inhibitor, radiometric; 5 µM).
The ΔTm of Cn1c2c(c3ccc(Cl)c(Cl)c31)C(C#N)C(C)(C)NC2=O (centres unmarked) is reported as 0.4 °C (thermal stability, DSF; 10 µM).
With O=C(Nc1cccnn1)N1CCC(=Cc2cccc(Oc3ccc(C(F)(F)F)cn3)c2)CC1 the remaining binding was 100% (cell-free assay, competition with immobilised ligand; 1 µM).
For CC/C(=N\NC(=O)NCc1cccc(O)c1)c1ccc(O)c(C)c1O, the inhibition was -0.5% (enzyme activity, inhibitor; 0.1 µM).
Cn1c(=O)n(-c2ccc(C(C)(C)C#N)cc2)c2c3cc(-c4cnc5ccccc5c4)ccc3ncc21 gave a remaining activity of 89% (enzyme activity, inhibitor; 10 µM).
Cc1cnc(NC2CCOCC2)nc1-n1cnc(C(=O)NC(CN)c2cc(F)cc(Cl)c2)c1 (centres unmarked) has a remaining activity of 108% (enzyme activity, inhibitor, radiometric; 1 µM).
The remaining activity of Cc1sc(C(=O)NC2COC2)cc1-n1cc(NC(=O)Nc2c(F)cccc2Cl)cn1 is reported as 93.9% (enzyme activity, inhibitor; 10 µM).
With Cn1c2c(Cl)c(Cl)ccc2c2cc[nH]c(=O)c21 the ΔTm was 1.9 °C (thermal stability, DSF; 10 µM).
COc1cc(Nc2cnc(C#N)c(O[C@H](C)CN(C)C)n2)ncc1-c1cnn(C)c1 gave a remaining activity of 30% (enzyme activity, inhibitor, radiometric; 10 µM).
The remaining activity of FC(F)c1nc2ccccc2n1-c1nc(N2CCOCC2)nc(N2CCOCC2)n1 is reported as 92% (enzyme activity, inhibitor; 10 µM).
For CCN1CCN(Cc2ccc(NC(=O)c3ccc(C)c(Oc4ccnc5[nH]ccc45)c3)cc2C(F)(F)F)CC1, the inhibition was -58.9% (target engagement in cells, inhibitor, chemoproteomics; Huh-7; 1 µM).
CNCc1ccc(-c2cc(-c3nc(-c4ccc(S(=O)(=O)C(C)C)cc4)cnc3N)on2)cc1 has an inhibition of 18% (enzyme activity, inhibitor; 0.4 µM).
The remaining binding of O=C(O)[C@@H]1[C@@H](Cn2nnc3ccccc3c2=O)CC[C@H]1C(=O)c1ccc(OCCC2CCOCC2)cc1 is reported as 100% (cell-free assay, competition with immobilised ligand; 1 µM).
For Cn1c2c(c3ccc(Cl)c(Cl)c31)C(C#N)C1(CCNCC1)NC2=O (racemic), the ΔTm was 0.3 °C (thermal stability, DSF; 10 µM).
The remaining binding of CN1CCN(c2cnc3c(C4CCN(C(=O)c5ccc(OC(F)(F)F)cc5N)CC4)ncnc3c2)CC1 is reported as 82% (cell-free assay, competition with immobilised ligand; 1 µM).
COc1cc2ncnc(Nc3ccc(Oc4ccccc4)cc3C)c2cc1OC gave an inhibition of -4% (enzyme activity, inhibitor; 1 µM).
Cc1ccc(NC(=O)c2ccc(CN3CCN(C)CC3)cc2)cc1Nc1nc(-c2cccnc2)cs1 has a remaining signal of 94.4% (cell-free assay; 0.5 µM).
The remaining activity of CC(C)(O)[C@H]1CC[C@H](Nc2ccc3ncc(-c4cccc(C(F)(F)F)c4)n3n2)CC1 is reported as 73.9% (enzyme activity, inhibitor; 1 µM).
For Cc1cc(-n2nc(Cc3cc(F)cc(C(F)(F)F)c3)nc2C)ccc1C(N)=O, the remaining binding was 100% (cell-free assay, competition with immobilised ligand; 1 µM).
The remaining signal of O=C1Nc2ccc(Cl)cc2C1=Cc1cc(Cl)c(O)c(Cl)c1 is reported as 31.6% (cell-free assay; 0.5 µM).
The remaining activity of Nc1nc(Nc2ccccc2)sc1C(=O)c1c(F)cccc1F is reported as 40% (enzyme activity, inhibitor; 10 µM).
CC(C)(C)c1nc(-c2cccc(NS(=O)(=O)c3c(F)cccc3F)c2F)c(-c2ccnc(N)n2)s1 has a remaining activity of 94% (enzyme activity, inhibitor, radiometric; 1 µM).
CN(C)C(=O)Cn1cc(-c2nc(C3(c4ccc(-c5cnc(N)nc5)cc4)CC3)no2)cn1 has a remaining binding of 100% (cell-free assay, competition with immobilised ligand; 1 µM).
Cc1ccc(Nc2nccc(N(C)c3ccc4c(C)n(C)nc4c3)n2)cc1S(N)(=O)=O gave an inhibition of 4% (cell-free assay, inhibitor; 10 µM).
The remaining binding of Cn1nc(C(F)(F)F)cc1-c1cnc(N2CCc3cc(S(=O)(=O)Nc4c(F)cc(Cl)cc4F)cc(N4CCCC4=O)c32)nc1 is reported as 90% (cell-free assay, competition with immobilised ligand; 1 µM).
COc1cc2c(N3CCN(C(=O)Nc4ccc(OC(C)C)cc4)CC3)ncnc2cc1OCCCN1CCCCC1 gave a remaining signal of 94.7% (cell-free assay; 0.5 µM).
For CNc1cccc2cc(C(=O)Nc3ccc(C(=O)O)cc3)c(=O)[nH]c12, the inhibition was 4.2% (enzyme activity, inhibitor; 10 µM).
Cn1c2c(c3ccccc31)C(C#N)C(C)(C)NC2=O (centres unmarked) gave a ΔTm of -0.5 °C (thermal stability, DSF; 10 µM).
COc1cc(/C=C/C(=O)CC(=O)/C=C/c2ccc(O)c(OC)c2)ccc1O has an activity vs control of 42% (enzyme activity, inhibitor; 1 µM).
For CCOC(=O)c1cc2cc(-c3cc(C(=O)NCc4ccc(C(=O)O)cc4)nn3C)ccc2[nH]1, the remaining binding was 96% (cell-free assay, competition with immobilised ligand; 0.1 µM).
CCCOc1ccc(OC)c(F)c1C(=O)c1ccc(C(=O)N[C@@H]2CNC[C@H]2NC(=O)c2ccc3[nH]ncc3c2)cc1 gave a remaining activity of 85% (enzyme activity, inhibitor; 10 µM).
CNC(=O)c1cc(Oc2ccc(NC(=O)Nc3ccc(Cl)c(C(F)(F)F)c3)cc2)ccn1 gave an inhibition of 7% (cell-free assay, inhibitor; 0.3 µM).
For O=C1NC(=O)c2cc(Nc3ccc(F)cc3)c(Nc3ccc(F)cc3)cc21, the remaining signal was 90.7% (cell-free assay; 0.5 µM).
For Cn1c2c(Cl)c(Cl)ccc2c2cc(N)[nH]c(=O)c21, the ΔTm was 2.2 °C (thermal stability, DSF; 10 µM).
Cc1ccc(NC(=O)c2ccc(C)c(C(F)(F)F)c2)cc1C#Cc1nn(C2CCC(O)CC2)c2ncnc(N)c12 (centres unmarked) has a remaining signal of 63% (cell-free assay; 10 µM).
